Entries after “also recorded” stand apart in the source; their conditions may differ. Where two headings read alike, the source gives them in different places.
Key:
6HZ = 6HZ test; type: in vivo; details: 50 mg/kg
[1] = test system: Metrazol-induced clonic seizures; experiment: Subcutaneous Metrazol seizure threshold test; type: in vivo, mice; details: for scMET (30) N/F, animals active over tested: 30 mg/kg; for scMET (100) N/F, animals active over tested: 100 mg/kg
Dopamine 2 (D2) = Dopamine 2 (D2) (Homo sapiens, UniProt P14416); experiment: NIMH-PDSP radioligand binding, D2
[2] = molecular target: Serotonin Transporter (SERT) (Homo sapiens, UniProt P31645); experiment: NIMH-PDSP radioligand binding, SERT
mice = experiment: Acute toxicity, minimal motor impairment; type: in vivo; details: for TOX (30) N/F, animals toxic over tested / TOX (65) N/F, animals toxic over tested / TOX (100) N/F, animals toxic over tested / TOX (300) N/F, animals toxic over tested: rotorod; for TOX (30) N/F, animals toxic over tested: 30 mg/kg
Dopamine 1 (D1) = Dopamine 1 (D1) (Homo sapiens, UniProt P21728); experiment: NIMH-PDSP radioligand binding, D1
[3] = molecular target: Norepinephrine Transporter (NET) (Homo sapiens, UniProt P23975); experiment: NIMH-PDSP radioligand binding, NET
MES-induced seizures [4] = experiment: Anticonvulsant protection test in rats; type: in vivo; details: 30 mg/kg
Outline: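 Rats were dosed orally at 30 mg/kg in 0.04 ml/10 g. Corneal electrodes primed with 0.5% tetracaine HCl electrolyte delivered 60 Hz alternating current, 150 mA, for 0.2 s. Protection meant abolition of the hindlimb tonic extensor component of the seizure.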

Serotonin 2A (5-HT2A) = Serotonin 2A (5-HT2A) (Homo sapiens, UniProt P28223); experiment: NIMH-PDSP radioligand binding, 5-HT2A
[5] = molecular target: μ- opioid receptors (MOR) (Homo sapiens, UniProt P35372); experiment: NIMH-PDSP radioligand binding, MOR
[6] = molecular target: Dopamine Transporter (DAT) (Homo sapiens, UniProt Q01959); experiment: NIMH-PDSP radioligand binding, DAT
MES-induced seizures [7] = experiment: Maximal electroshock; type: in vivo, mice; details: for MES (30) N/F, animals active over tested: 30 mg/kg i.p.; for MES (100) N/F, animals active over tested: 100 mg/kg i.p.; for MES (300) N/F, animals active over tested: 300 mg/kg i.p.; for MES neuroprotective activity (in words): mouse, in vivo
Outline: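 Mice received test compound i.p. at 30, 100 or 300 mg/kg in 0.01 ml/g and were tested at various intervals after dosing. Corneal electrodes primed with 0.5% tetracaine HCl electrolyte delivered 60 Hz alternating current, 50 mA, for 0.2 s. An animal counted as protected when the hindlimb tonic extensor component was abolished. Results are scored as animals protected over tested.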

Sigma1 = Sigma1 (Rattus norvegicus, UniProt Q9R0C9); experiment: NIMH-PDSP radioligand binding, Sigma-1
[8] = test system: PCP site of the NMDA receptor complex; experiment: [3H]; type: binding, rat; details: for % inhibition of 1 nM [3H] (+)-MK-801: compound at 10 μM (10,000 nM); for IC50: rat forebrain homogenate, 1 nM (+)-[3H]MK-801; for Ki: read-out: NMDA affinity Ki, calculated by Cheng and Prusoff equation
Outline: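 Washed rat forebrain homogenate (30 ug/mL protein) in 10 mM HEPES, pH 7.4, with 1 nM (+)-[3H]MK-801, 100 uM glutamate, 30 uM glycine and varied competitor concentrations. Nonspecific binding was set with 30 uM (+)-MK-801. Incubation ran 2 h at room temperature, then vacuum filtration onto GF/B filters, three buffer washes and scintillation counting.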

[9] = molecular target: κ- opioid receptors (KOR) (Rattus norvegicus, UniProt P34975); experiment: NIMH-PDSP radioligand binding, KOR
rats = experiment: Acute toxicity, minimal motor impairment in rats; type: in vivo; details: 30 mg/kg
Sigma2 = molecular target: T1, Sigma2 (Rattus norvegicus, UniProt Q5U3Y7); experiment: NIMH-PDSP radioligand binding, Sigma-2
T1 sequence (Q5U3Y7 1-176): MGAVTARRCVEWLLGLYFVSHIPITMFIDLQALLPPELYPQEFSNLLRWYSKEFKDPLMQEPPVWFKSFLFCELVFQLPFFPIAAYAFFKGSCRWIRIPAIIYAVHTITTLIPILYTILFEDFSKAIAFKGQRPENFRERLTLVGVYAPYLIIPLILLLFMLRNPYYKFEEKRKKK

[10] = test system: PCP site of the NMDA receptor complex; details: ref [39], [40]; cited from earlier work

Chain of Dopamine Transporter (DAT) (Q01959 whole entry): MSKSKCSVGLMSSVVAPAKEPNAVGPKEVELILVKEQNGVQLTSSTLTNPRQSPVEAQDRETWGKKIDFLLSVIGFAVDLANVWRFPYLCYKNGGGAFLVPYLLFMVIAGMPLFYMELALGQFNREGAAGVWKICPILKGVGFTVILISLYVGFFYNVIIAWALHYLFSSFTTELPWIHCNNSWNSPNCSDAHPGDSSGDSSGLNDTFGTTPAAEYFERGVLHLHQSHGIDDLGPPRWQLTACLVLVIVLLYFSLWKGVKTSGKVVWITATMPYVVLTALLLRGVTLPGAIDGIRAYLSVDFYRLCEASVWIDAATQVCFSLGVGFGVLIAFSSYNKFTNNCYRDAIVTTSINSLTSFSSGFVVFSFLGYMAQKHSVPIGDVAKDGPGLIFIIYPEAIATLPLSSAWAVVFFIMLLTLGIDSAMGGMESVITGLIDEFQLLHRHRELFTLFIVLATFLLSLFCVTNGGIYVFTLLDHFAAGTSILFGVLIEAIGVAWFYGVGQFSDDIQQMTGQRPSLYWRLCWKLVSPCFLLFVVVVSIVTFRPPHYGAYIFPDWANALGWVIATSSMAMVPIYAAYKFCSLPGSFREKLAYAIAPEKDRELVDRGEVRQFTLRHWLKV
Chain of Norepinephrine Transporter (NET) (P23975 whole entry): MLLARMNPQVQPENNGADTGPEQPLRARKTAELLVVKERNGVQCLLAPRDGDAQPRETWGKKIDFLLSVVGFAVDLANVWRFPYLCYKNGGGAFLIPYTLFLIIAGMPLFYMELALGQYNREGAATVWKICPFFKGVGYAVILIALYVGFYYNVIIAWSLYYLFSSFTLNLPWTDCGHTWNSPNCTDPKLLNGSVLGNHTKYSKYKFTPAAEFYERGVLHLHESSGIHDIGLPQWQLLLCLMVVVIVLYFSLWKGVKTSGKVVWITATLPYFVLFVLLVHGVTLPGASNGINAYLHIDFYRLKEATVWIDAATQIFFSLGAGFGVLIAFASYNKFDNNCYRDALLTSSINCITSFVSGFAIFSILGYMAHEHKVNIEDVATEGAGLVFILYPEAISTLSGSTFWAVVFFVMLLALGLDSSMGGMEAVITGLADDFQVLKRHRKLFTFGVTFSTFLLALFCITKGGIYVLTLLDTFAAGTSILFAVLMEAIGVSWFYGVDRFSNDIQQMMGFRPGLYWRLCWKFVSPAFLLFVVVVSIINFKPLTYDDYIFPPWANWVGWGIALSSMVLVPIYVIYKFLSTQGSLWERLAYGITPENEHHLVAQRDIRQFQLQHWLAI
Chain of κ- opioid receptors (KOR) (P34975 whole entry): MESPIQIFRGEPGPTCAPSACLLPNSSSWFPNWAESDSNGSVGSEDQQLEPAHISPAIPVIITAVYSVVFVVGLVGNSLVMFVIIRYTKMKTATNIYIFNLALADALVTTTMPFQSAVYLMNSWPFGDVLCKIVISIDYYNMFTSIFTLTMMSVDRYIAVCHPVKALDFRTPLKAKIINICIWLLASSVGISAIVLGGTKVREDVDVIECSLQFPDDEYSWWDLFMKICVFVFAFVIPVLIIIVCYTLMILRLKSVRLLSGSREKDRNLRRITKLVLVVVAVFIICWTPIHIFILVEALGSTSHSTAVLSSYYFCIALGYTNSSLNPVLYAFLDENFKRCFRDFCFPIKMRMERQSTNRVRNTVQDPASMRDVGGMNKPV
Chain of μ- opioid receptors (MOR) (P35372 whole entry): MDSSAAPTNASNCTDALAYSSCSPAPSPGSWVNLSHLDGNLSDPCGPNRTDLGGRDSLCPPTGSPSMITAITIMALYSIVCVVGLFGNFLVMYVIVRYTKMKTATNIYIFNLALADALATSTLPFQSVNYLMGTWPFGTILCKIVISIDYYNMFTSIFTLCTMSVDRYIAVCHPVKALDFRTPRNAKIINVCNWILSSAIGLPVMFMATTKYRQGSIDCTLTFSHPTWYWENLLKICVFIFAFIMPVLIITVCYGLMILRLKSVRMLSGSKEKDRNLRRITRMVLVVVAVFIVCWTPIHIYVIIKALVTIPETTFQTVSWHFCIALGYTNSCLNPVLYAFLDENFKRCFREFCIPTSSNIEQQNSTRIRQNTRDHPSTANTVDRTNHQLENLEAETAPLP
Chain of Serotonin Transporter (SERT) (P31645 whole entry): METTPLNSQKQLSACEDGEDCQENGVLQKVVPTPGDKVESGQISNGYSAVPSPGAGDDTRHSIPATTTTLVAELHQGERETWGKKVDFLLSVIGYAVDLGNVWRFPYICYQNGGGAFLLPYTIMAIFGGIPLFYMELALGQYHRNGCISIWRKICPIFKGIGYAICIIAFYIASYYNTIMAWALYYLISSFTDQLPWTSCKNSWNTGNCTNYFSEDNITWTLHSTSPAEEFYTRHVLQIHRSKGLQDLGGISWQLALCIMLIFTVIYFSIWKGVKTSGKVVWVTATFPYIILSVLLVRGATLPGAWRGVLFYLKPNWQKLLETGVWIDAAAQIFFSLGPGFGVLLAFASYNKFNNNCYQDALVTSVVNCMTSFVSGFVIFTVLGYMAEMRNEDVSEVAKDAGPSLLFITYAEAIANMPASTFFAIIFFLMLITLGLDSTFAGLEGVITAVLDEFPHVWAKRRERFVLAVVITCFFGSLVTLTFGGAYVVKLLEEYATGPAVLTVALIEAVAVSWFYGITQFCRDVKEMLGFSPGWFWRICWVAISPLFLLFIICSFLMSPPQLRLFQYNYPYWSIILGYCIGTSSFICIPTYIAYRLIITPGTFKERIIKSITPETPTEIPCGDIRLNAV
Chain of Dopamine 1 (D1) (P21728 whole entry): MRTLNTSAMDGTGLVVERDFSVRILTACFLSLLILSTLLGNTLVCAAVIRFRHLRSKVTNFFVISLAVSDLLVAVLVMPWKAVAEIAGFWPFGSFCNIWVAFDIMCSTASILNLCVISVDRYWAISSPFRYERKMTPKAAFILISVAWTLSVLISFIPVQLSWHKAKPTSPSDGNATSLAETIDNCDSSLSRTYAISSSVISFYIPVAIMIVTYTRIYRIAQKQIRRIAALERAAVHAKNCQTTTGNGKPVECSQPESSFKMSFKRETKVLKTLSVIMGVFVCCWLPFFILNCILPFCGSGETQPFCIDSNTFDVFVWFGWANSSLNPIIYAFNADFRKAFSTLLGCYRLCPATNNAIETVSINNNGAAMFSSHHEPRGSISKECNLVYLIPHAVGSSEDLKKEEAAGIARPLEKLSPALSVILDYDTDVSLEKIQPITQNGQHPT
Chain of Sigma1 (Q9R0C9 whole entry): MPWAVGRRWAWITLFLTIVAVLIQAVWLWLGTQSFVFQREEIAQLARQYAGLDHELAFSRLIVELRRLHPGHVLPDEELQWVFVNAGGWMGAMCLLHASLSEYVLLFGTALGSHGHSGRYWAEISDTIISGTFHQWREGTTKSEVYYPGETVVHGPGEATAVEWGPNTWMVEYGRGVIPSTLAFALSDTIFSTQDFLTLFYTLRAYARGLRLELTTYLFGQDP
Chain of Dopamine 2 (D2) (P14416 whole entry): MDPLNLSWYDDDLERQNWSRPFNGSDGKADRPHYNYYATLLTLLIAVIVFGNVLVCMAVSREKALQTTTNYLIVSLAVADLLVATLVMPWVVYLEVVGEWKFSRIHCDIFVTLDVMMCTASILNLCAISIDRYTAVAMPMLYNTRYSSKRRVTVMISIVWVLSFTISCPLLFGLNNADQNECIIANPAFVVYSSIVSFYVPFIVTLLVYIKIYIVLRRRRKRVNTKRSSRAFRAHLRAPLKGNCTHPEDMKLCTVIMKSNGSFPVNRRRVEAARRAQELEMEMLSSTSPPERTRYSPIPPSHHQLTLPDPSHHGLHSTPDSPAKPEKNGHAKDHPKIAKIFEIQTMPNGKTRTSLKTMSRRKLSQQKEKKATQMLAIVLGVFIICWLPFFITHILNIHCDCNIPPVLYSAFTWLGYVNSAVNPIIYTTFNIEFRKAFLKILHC
Chain of Serotonin 2A (5-HT2A) (P28223 whole entry): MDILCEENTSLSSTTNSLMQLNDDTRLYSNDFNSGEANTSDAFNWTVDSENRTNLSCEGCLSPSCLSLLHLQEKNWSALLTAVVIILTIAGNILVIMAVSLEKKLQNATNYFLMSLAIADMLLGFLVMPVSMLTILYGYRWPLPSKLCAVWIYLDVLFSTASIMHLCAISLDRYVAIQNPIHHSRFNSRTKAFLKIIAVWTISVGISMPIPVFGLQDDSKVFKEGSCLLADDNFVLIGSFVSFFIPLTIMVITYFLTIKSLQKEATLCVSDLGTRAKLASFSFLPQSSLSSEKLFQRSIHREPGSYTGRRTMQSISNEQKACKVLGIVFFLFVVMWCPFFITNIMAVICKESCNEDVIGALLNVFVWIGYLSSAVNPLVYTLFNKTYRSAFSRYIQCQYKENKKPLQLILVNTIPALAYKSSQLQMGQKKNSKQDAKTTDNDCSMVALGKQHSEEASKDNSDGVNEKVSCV

| SMILES | scMET (30) N/F, animals active over tested ([1]; 0.5 h) | scMET (30) N/F, animals active over tested ([1]; 4.0 h) | scMET (100) N/F, animals active over tested ([1]; 0.5 h) | scMET (100) N/F, animals active over tested ([1]; 4.0 h) | Ki (Dopamine 2 (D2)) | Ki [2] | TOX comments (mice; 100 mg/kg, 0.5 h) | TOX comments (mice; 300 mg/kg, 0.5 h) | TOX (30) N/F, animals toxic over tested (mice; 0.5 h) | TOX (30) N/F, animals toxic over tested (mice; 4.0 h) | TOX (100) N/F, animals toxic over tested (mice; 100 mg/kg, 0.5 h) | TOX (100) N/F, animals toxic over tested (mice; 100 mg/kg, 4.0 h) | TOX (300) N/F, animals toxic over tested (mice; 300 mg/kg, 0.5 h) | Ki (Dopamine 1 (D1)) | Ki [3] | Ki (Serotonin 2A (5-HT2A)) | MES (30) N/F, animals active over tested (MES-induced seizures [7]; 0.5 h) | MES (30) N/F, animals active over tested (MES-induced seizures [7]; 4.0 h) | MES (100) N/F, animals active over tested (MES-induced seizures [7]; 0.5 h) | MES (100) N/F, animals active over tested (MES-induced seizures [7]; 4.0 h) | also measured |
| --- | --- | --- | --- | --- | --- | --- | --- | --- | --- | --- | --- | --- | --- | --- | --- | --- | --- | --- | --- | --- | --- |
| Fc1ccc(C2(NCCN3CCOCC3)CC3CCC2C3)cc1 (stereo not shown) [Compound 5d, 2-(4-Fluorophenyl)-N-(2-morpholinoethyl)bicyclo [2.2.1]heptan-2-amine] | 0/1 0/1 | 0/1 0/1 | 0/1 0/1 | 0/1 0/1 | > 10 µM | > 10 µM | Clonic seizures | Loss of righting reflex; also recorded: Death | 0/4 | 0/2 | 1/8 | 0/4 | 4/4 / | > 10 µM | > 10 µM | > 10 µM | 0/1 0/1 | 0/1 0/1 | 2/3 | 0/3 | 6HZ (50), animals active over tested (6HZ; 0.5 h): 1/4 1/4; 6HZ (50), animals active over tested (6HZ; 4.0 h): 1/4 1/4; TOX comments (mice; 65 mg/kg, 0.25 h): Clonic seizures; TOX (65) N/F, animals toxic over tested (mice; 65 mg/kg, 0.5 h): 0/4 0/4; TOX (65) N/F, animals toxic over tested (mice; 65 mg/kg, 4.0 h): 0/4 0/4; protection in rats (in words) (MES-induced seizures [4]): did not display any protection; Ki [5]: > 10 µM; Ki [6]: 6.48 µM; MES (300) N/F, animals active over tested (MES-induced seizures [7]; 0.5 h): 1/1; MES (300) N/F, animals active over tested (MES-induced seizures [7]; 4.0 h): 0/0; MES neuroprotective activity (in words) (MES-induced seizures [7]): displayed MES neuroprotective activity; Ki (Sigma1): > 10 µM; affinity for NMDA (in words) [8]: did not exhibit significant affinity; Ki [9]: > 10 µM; toxicity in rats (in words) (rats): did not display any protection or toxicity; Ki (Sigma2): > 10 µM |
| c1ccc(C2(NCCN3CCCCC3)CC3CCC2C3)cc1 (stereo not shown) [Compound 5a, 2-Phenyl-N-(2-(piperidin-1-yl)ethyl)bicyclo[2.2.1]heptan-2-amine] | 0/1 0/1 | 0/1 0/1 | 0/1 0/1 | 0/1 0/1 | > 10 µM | > 10 µM | Clonic seizures | Death | 0/4 | 0/2 | 8/8 | 0/4 | 4/4 / | > 10 µM | > 10 µM | 2.64 µM | 0/1 0/1 | 0/1 0/1 | 3/3 | 1/3 | toxicity profile (in words) (mice; mouse, in vivo): acceptable toxicity profile; Ki [5]: > 10 µM; Ki [6]: > 10 µM; MES protection (in words) (MES-induced seizures [7]; 100 mg/kg): MES neuroprotection activity; MES neuroprotective activity (in words) (MES-induced seizures [7]): greatest degree of protection from MES induced neural damage and death; Ki (Sigma1): > 10 µM; affinity for NMDA (in words) [8]: highest affinity for NMDA; % inhibition of 1 nM [3H] (+)-MK-801 [8]: greater than 90%; IC50 [8]: 7.86 ± 1.64 µM; Ki [8]: 5.28 µM; Ki [9]: 0.876 µM; Ki (Sigma2): > 10 µM |
| CN1CC[C@@]23CCCC[C@@H]2[C@@H]1Cc1ccc(O)cc13 [DX, dextrophan] |  |  |  |  |  |  |  |  |  |  |  |  |  |  |  |  |  |  |  |  | activity / affinity at NMDA (in words) [10]: μM affinity |
| Fc1ccc(C2(NCCN3CCCC3)CC3CCC2C3)cc1 (stereo not shown) [Compound 5f] | 0/1 0/1 | 0/1 0/1 | 0/1 0/1 | 0/1 0/1 |  |  | Clonic seizures | Death | 0/4 | 0/2 | 5/8 | 0/4 | 4/4 / |  |  |  | 0/1 0/1 | 0/1 0/1 | 1/3 | 0/1 | Ki (Dopamine 2 (D2); read-out: D2 binding affinity, Human Cloned, hot ligand N-Methylspiperone): > 10 µM; Ki ([2]; read-out: SERT binding affinity, Human Cloned, hot ligand Citalopram): 4.61 µM; Ki (Dopamine 1 (D1); read-out: D1 binding affinity, Human Cloned, hot ligand SCH23390): > 10 µM; Ki ([3]; read-out: NET binding affinity, Human Cloned, hot ligand Nisoxetine): > 10 µM; Ki (Serotonin 2A (5-HT2A); read-out: 5HT2A binding affinity, Human Cloned, hot ligand Ketanserin): > 10 µM; Ki ([5]; read-out: MOR binding affinity, Human Cloned, hot ligand DAMGO): > 10 µM; Ki ([6]; read-out: DAT binding affinity, Human Cloned, hot ligand WIN35428): 0.226 µM; Ki (Sigma1; read-out: Sigma 1 binding affinity, Rat Brain, hot ligand Pentazocine(+)): > 10 µM; % inhibition of 1 nM [3H] (+)-MK-801 [8]: greater than 90%; IC50 [8]: 8.66 ± 2.56 µM; Ki [8]: 5.82 µM; Ki ([9]; read-out: KOR binding affinity, Rat Cloned, hot ligand U69593): 2.11 µM; Ki (Sigma2; read-out: Sigma 2 binding affinity, Rat C12, hot ligand DTG): > 10 µM |

From paper PMC3115441 (Chemical biology & drug design, 2011)
